The target of assay [1] is T1, Inhibitor of nuclear factor kappa-B kinase subunit beta (Homo sapiens, UniProt O14920).
T1 sequence (O14920 whole entry): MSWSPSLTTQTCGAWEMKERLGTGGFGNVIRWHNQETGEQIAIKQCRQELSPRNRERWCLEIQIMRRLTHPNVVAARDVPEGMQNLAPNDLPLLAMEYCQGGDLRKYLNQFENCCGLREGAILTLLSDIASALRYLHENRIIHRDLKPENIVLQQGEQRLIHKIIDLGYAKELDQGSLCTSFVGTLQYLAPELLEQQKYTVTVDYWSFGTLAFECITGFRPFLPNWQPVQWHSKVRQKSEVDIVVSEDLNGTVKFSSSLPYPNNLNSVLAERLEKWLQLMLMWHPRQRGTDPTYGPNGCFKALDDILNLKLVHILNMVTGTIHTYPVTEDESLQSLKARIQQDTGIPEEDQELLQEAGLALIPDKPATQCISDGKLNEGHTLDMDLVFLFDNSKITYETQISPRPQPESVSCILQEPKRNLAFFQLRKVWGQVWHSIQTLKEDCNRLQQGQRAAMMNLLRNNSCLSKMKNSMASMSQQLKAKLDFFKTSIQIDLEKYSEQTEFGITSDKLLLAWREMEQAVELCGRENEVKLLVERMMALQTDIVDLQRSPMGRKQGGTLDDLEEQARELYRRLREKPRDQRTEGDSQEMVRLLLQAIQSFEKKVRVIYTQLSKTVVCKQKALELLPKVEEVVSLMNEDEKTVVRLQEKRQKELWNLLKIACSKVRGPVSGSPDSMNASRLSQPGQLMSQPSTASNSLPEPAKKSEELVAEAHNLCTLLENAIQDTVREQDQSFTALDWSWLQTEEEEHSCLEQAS
Description: Inhibition of IKK-beta using TMB substrate after 15 mins by spectrophotometer analysis. Summed up:
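Kit-supplied IKKβ (50 ng in 4× reaction cocktail) preincubated with test sample 5 min at room temperature. 2× ATP/biotinylated substrate peptide cocktail added, 30 min at room temperature, stopped with 50 mM EDTA pH 8. Product captured on streptavidin plate, probed with anti-phospho-IκBα (Ser32) then HRP anti-rabbit IgG. TMB developed 15 min, read at 450 nm.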

The subject of assay [2] is U-251. Description: Antiproliferative activity against human U251 cells after 24 hrs by MTT assay. Conditions: U-251, 24 h. The assay is classed as functional, cell-based. In short, it runs like this: (§1)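 Test agents diluted in culture medium, 24 h exposure. Viability read colorimetrically by MTT; vitality index (%) = A_treatment/A_control × 100; IC50 reported.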
Assay [3] concerns A549. As to the kind of experiment: Antiproliferative activity against human A549 cells after 24 hrs by MTT assay. The assay is classed as functional, cell-based. Conditions: A549, 24 h. In short, it runs like this:
as §1

The subject of assay [4] is U-251. As to the kind of experiment: Induction of apoptosis in human U251 cells assessed as appearance of nuclear condensation and apoptotic bodies at 4 to 64 uM after 24 hrs by DAPI staining. The assay is classed as functional, cell-based. Summed up: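 Treated U251 cells stained with DAPI and examined by fluorescence microscopy at 400× for bright condensed nuclei and apoptotic bodies.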

Assay [5] concerns U-251. As to the kind of experiment: Induction of apoptosis in human U251 cells assessed as morphological changes at 4 to 64 uM after 24 hrs by inverted light microscopic analysis. The assay is classed as functional, cell-based. Summed up:
(§2)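 U251 cells in DMEM with 10% fetal calf serum under 5% CO2, exposed to compound for 24 h. Cell shape (rounding, shrinkage) inspected and photographed under an inverted light microscope at 200×, compared against untreated cells.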

For assay [6], the system named is U-251. As to the kind of experiment: Induction of apoptosis in human U251 cells assessed as increase in early and median apoptotic cells at 4 to 16 uM after 24 hrs using Annexin V/propidium iodide staining by flow cytometry. The assay is classed as functional. Summed up:
(§3)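 U251 cells (DMEM, 10% fetal calf serum, 5% CO2) treated 24 h, washed with PBS and resuspended in binding buffer (pH 7.5, 10 mM HEPES, 2.5 mM CaCl2, 140 mM NaCl). Stained with Annexin V-FITC then PI for 10 min in the dark at room temperature, then analysed by flow cytometry. Lower-right quadrant counted as early/median apoptotic; upper-right as late apoptotic/necrotic.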

Assay [7] relates to U-251. Description: Induction of apoptosis in human U251 cells assessed as increase in late apoptotic and necrotic cells at 4 to 16 uM after 24 hrs using Annexin V/propidium iodide staining by flow cytometry. The assay is classed as functional. Summed up: as §3
Assay [8] deals with U-251. As to the kind of experiment: Induction of apoptosis in human U251 cells assessed as morphological changes at 8 uM after 24 hrs by inverted light microscopic analysis. The assay is classed as functional, cell-based. Summed up: as §2
The target in assay [9] is T2, NF-kappa-B inhibitor alpha (Homo sapiens) (UniProt P25963).
T2 sequence (whole entry): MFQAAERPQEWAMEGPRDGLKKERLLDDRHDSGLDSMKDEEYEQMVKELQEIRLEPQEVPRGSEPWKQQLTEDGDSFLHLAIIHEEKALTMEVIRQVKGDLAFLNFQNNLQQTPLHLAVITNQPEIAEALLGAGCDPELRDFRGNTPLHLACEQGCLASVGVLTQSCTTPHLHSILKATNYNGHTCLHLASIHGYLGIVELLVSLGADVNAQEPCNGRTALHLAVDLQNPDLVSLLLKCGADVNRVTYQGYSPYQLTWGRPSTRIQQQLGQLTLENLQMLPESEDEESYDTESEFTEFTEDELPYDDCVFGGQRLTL
Description: Inhibition of TNF-alpha-induced IkappaBalpha degradation in human A549 cells at 4 to 8 uM treated 4 hrs before TNFalpha stimulation measured after 30 mins by Western blotting. The assay is classed as cell-based. In short, it runs like this:
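A549 cells incubated 4 h with 4 or 8 μM compound, then exposed to TNF 0.1 ng/mL for various times. Cytoplasmic IκBα was followed by western blot.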

Assay [10] relates to A549. Description: Inhibition of NF-kappaB activation in human A549 cells assessed as inhibition of TNFalpha/IFNgamma/IL-1beta-induced NF-kappaB nuclear translocation at 5 uM treated 2 hrs before TNFalpha/IFNgamma/IL-1beta stimulation measured after 30 mins. The assay is classed as cell-based. In short, it runs like this:
(§4)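 A549 cells plated at 9000 per well, serum-starved 18 h, then given compound at graded concentrations for 2 h at 37 °C. Stimulated 30 min at 37 °C with TNFα 50 ng/mL, IFN-γ 100 U/mL and IL-1β 100 U/mL. Fixed, permeabilised and immunostained for NF-κB. High-content imaging read-out was the nuclear/cytoplasmic NF-κB fluorescence ratio, taken as the translocation inhibition rate.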

In assay [11] the test system is A549. Description: Inhibition of NF-kappaB activation in human A549 cells assessed as inhibition of TNFalpha/IFNgamma/IL-1beta-induced NF-kappaB nuclear translocation treated 2 hrs before TNFalpha/IFNgamma/IL-1beta stimulation measured after 30 mins. The assay is classed as cell-based. Summed up: as §4
Assay [12] concerns the target T2, NF-kappa-B inhibitor alpha (Homo sapiens). As to the kind of experiment: Inhibition of TNF-alpha-induced IkappaBalpha phosphorylation in human A549 cells at 4 to 8 uM treated 4 hrs before TNFalpha stimulation measured after 30 mins by Western blotting. The assay is classed as cell-based.
Assay [13] relates to A549. As to the kind of experiment: Inhibition of NF-kappaB activation in human A549 cells assessed as inhibition of TNFalpha-induced p65 nuclear translocation treated 4 hrs before TNFalpha stimulation measured after 30 mins by Western blotting. The assay is classed as cell-based. Summed up: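 A549 cells either untreated or pretreated with compound for 4 h at 37 °C, then given TNFα 50 ng/mL for 30 min. Cytoplasmic and nuclear extracts were western-blotted for p65, with β-actin (cytoplasm) and histone (nucleus) as loading controls.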

Molecules are shown by their SMILES. pIC50: −log10 of the molar value. Calls of active or inactive are those of the source. The calls are words filed in the database; no cut-off is given here.

With `CC(C)=CCc1cc(C2=CC(=O)C3=C[C@@H]4C[C@H]5C(C)(C)O[C@@](CC=C(C)C)(C4=O)[C@@]35O2)ccc1O`, the pIC50 in assay [1] was 4.60; with U-251 [2] it was 4.73; in the assay with A549 [3] it was 4.81.

In the case of `CC(C)=CC[C@@]12OC(C)(C)[C@@H]3C[C@@H](C=C4C(=O)c5c(O)cc(O)cc5O[C@]431)C2=O`, the outcome in the assay with U-251 [4] and in the assay on U-251 [5] was Active. Also, the figures for the pIC50 (in assay [1]; in the assay on U-251 [2]; in the assay with A549 [3]) were 5.45, 5.14 and 5.57, respectively. The Activity in the assay with U-251 [6] is 58.21%; in the assay on U-251 [7] it was 34.24%.

On to `CC(C)=CC[C@@]12OC(C)(C)[C@@H]3C[C@@H](C=C4C(=O)c5ccccc5O[C@]431)C2=O`, for which the values for the pIC50 (in [1]; with U-251 [2]; in the assay with A549 [3]) were 4.62, 4.73 and 5.71, respectively.

For `O=c1cc(-c2ccccc2)oc2c(O)c(O)ccc12` [7,8-DIHYDROXYFLAVONE], the pIC50 is 5.01 in [1], 4.30 in the assay on U-251 [2] and 4.43 with A549 [3].

With `CC(C)=CC[C@@]12OC(C)(C)[C@@H]3C[C@@H](C=C4C(=O)CC(C)O[C@]431)C2=O` (stereo partly drawn), the negative logarithm of the IC50 (pIC50) in [1] was 4.40; in the assay on U-251 [2] it was 4.08; in the assay on A549 [3] it was 4.22.

As to `CC(C)=CCc1c(O)cc(O)c2c1O[C@]13C(=C[C@@H]4C[C@H]1C(C)(C)O[C@@]3(CC=C(C)C)C4=O)C2=O`, the results for the pIC50 (in assay [1]; with U-251 [2]; in the assay on A549 [3]) were 5.18, 5.07 and 5.45, respectively.

In the case of `CC(C)=CCc1c(O)cc2c(c1O)C(=O)C1=C[C@@H]3C[C@H]4C(C)(C)O[C@@](CC=C(C)C)(C3=O)[C@@]14O2`, the negative-log IC50 (pIC50) was 4.97 in assay [1], 4.65 in the assay with U-251 [2] and 4.84 with A549 [3].

Take `CC(C)=CC[C@@]12OC(C)(C)[C@@H]3C[C@@H](C=C4C(=O)C=C(c5ccccc5)O[C@]431)C2=O`: the pIC50 in [1] is 4.38; in the assay on U-251 [2], 4.40; in the assay with A549 [3], 4.56.

For the compound `CC(C)=CCc1c(O)cc(O)c2c(=O)c3ccccc3oc12`, the pIC50 in assay [1] is 4.88; in the assay on U-251 [2], 4.33; with A549 [3], 4.46.

As for `CC(C)=CCC[C@]1(C)C=Cc2c(O)c3c(c(CC=C(C)C)c2O1)O[C@]12C(=C[C@@H]4C[C@H]1C(C)(C)O[C@@]2(C/C=C(/C)C(=O)O)C4=O)C3=O` [GAMBOGIC ACID], the results for the pIC50 (in assay [1]; in the assay on U-251 [2]; in the assay on A549 [3]) were 5.51, 5.59 and 5.96, respectively. Moreover, the outcome with U-251 [8] was Active. In addition, the inhibition entry in assay [9] and in assay [12] was “Active” each time. For the same compound, the inhibition with A549 [10] was 50.2%; in the assay with A549 [11], “Dose-dependent effect”; in the assay on A549 [13], “Dose-dependent effect”.

As to `CC(C)=CC[C@@]12OC(C)(C)[C@@H]3C[C@@H](C=C4C(=O)c5c(O)cccc5O[C@]431)C2=O`, the pIC50 in assay [1] is 5.09; in the assay on U-251 [2], 5.04; in the assay on A549 [3], 6.15.

These data come from ChEMBL document CHEMBL1955791, “Studies on gambogic acid (IV): Exploring structure-activity relationship with IκB kinase-beta (IKKβ)” (Eur J Med Chem, 2012).
